The record followed here is the array DNA melting data of Ke et al. (doi:10.1101/2024.01.08.574731).

Data set [1] can be described thus: melting temperature; fluorescence melt of hairpins on a sequencing array, two-state fit, raised by 9.35 °C to match UV melts. As to conditions: sodium 0.088 M. A digest of the protocol: (§1)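 Cy3 fluorescence of library hairpins on a sequenced MiSeq flow cell, with annealed Cy3 and quencher oligos, was imaged in 50 mM Na-HEPES pH 8.0, 25 mM NaCl in 2.5 °C steps up to 60 °C. Signals were normalised to pre-quench Cy3 and to control variants. Melting temperature and folding enthalpy came from bootstrapped two-state fits, inverse-variance combined over four replicates. Fitted temperatures were raised by 9.35 °C to match UV melts.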

A short description of data set [2]: folding enthalpy; higher = less favourable; fluorescence melt of hairpins on a sequencing array, two-state fit. The conditions noted are these: sodium 0.088 M. In outline:
as §1

GTATACGAAAGTACTTAC ((((((....)))..))): the Tm in data set [1] was found to be 31.5 °C. Moreover, the folding enthalpy in data set [2] is -13.5 kcal/mol.
As for GTATACGAAAGTAGTAC ((((((....))).))), the Tm in data set [1] turned out to be 29.6 °C. In addition, the folding enthalpy in data set [2] was -11.7 kcal/mol.
Consider GTATAGAAATATAC (((((....))))), for which, in data set [1], the Tm is 23.1 °C. The folding enthalpy in data set [2] was -7.94 kcal/mol.
For GTATAGACGAAAGTCTAC (((..(((....)))))), in that order: 33.5 °C and -10.5 kcal/mol.
For GTATAGGAAACTATAC ((((((....)))))), in that order: 41.5 °C and -25.8 kcal/mol.
For GTATAGGCGAAAGCCTAC (((..(((....)))))), the Tm in data set [1] stood at 31.8 °C. In addition, the folding enthalpy in data set [2] was -8.12 kcal/mol.
For the sequence GTATATCCGAAAGGATAC (((..(((....)))))), in data set [1], the Tm was determined as 34.7 °C. Besides, the folding enthalpy in data set [2] is -12.4 kcal/mol.
GTATATCGAAAGATGTAC (((.(((....))).))): the Tm in data set [1] came to 44.5 °C. In addition, the folding enthalpy in data set [2] was -31.9 kcal/mol.
For GTATATCGAAAGATTTAC (((.(((....))).))), in that order: 36.4 °C and -21.8 kcal/mol.
For the sequence GTATATGGAAACGTATAC (((((.(....).))))), the Tm in data set [1] was found to be 35.2 °C. The folding enthalpy in data set [2] is -24.4 kcal/mol.
On to GTATCACCGAAAGGTTAC (((..(((....)))))), for which the Tm in data set [1] came to 25.8 °C. In addition, the folding enthalpy in data set [2] was -8.26 kcal/mol.
With GTATCAGGAAACTGGTAC (((.(((....))).))), in data set [1], the Tm is 43.5 °C. In addition, the folding enthalpy in data set [2] was -29.5 kcal/mol.
Regarding GTATCCCGAAAGGGCTAC (((.(((....))).))), in data set [1], the Tm amounted to 41.3 °C. The folding enthalpy in data set [2] was -22.5 kcal/mol.
On to GTATCCCGAAAGGGTTAC (((.(((....))).))), for which, in data set [1], the Tm came to 47.4 °C. Besides, in data set [2], the folding enthalpy is -21 kcal/mol.
For GTATCCGAAAGGAACTAC ((((((....)))..))), in that order: 33.4 °C and -14.3 kcal/mol.
Turning to GTATCCGAAAGGAGCTAC ((((((....)))..))), the Tm in data set [1] was 31.8 °C. Besides, in data set [2], the folding enthalpy was -12.6 kcal/mol.
On to GTATCCGAAAGGATCTAC ((((((....)))..))), for which the Tm in data set [1] amounted to 39.1 °C. In data set [2], the folding enthalpy was -13.7 kcal/mol.
GTATCGAAAGATAC (((((....))))): the Tm in data set [1] worked out at 52.7 °C. In addition, the folding enthalpy in data set [2] is -25.1 kcal/mol.
On the same counts, the results for GTATCGCGAAAGCGGTAC (((.(((....))).))) are 56.5 °C and -29.2 kcal/mol.
For GTATCGGGAAACCGGTAC (((.(((....))).))), in that order: 48.9 °C and -32 kcal/mol.
In the case of GTATCTCCGAAAGGATAC (((..(((....)))))), in data set [1], the Tm came out at 30.7 °C. Moreover, the folding enthalpy in data set [2] is -19.6 kcal/mol.
For GTATCTCGAAAGAGGTAC (((.(((....))).))), in that order: 48.7 °C and -34.4 kcal/mol.
Consider GTATCTCGAAAGAGTTAC (((.(((....))).))), for which the Tm in data set [1] is 36.4 °C. Further, the folding enthalpy in data set [2] was -26.6 kcal/mol.
In the case of GTATCTGAAAAGATAC ((((((....)))))), the Tm in data set [1] stood at 49.2 °C. Further, the folding enthalpy in data set [2] is -33.2 kcal/mol.
Turning to GTATGACCGAAAGGTTAC (((..(((....)))))), in data set [1], the Tm came out at 30.5 °C. In addition, the folding enthalpy in data set [2] was -10.3 kcal/mol.
On to GTATGAGGAAACTCGTAC (((.(((....))).))), for which the Tm in data set [1] came to 44 °C. In data set [2], the folding enthalpy was -33.4 kcal/mol.
As for GTATGCCGAAAGGCTAC (((.(((....)))))), in data set [1], the Tm came to 48.3 °C. The folding enthalpy in data set [2] was -13.1 kcal/mol.
As to GTATGCGAAAGCAATAC ((((((....))).))), the Tm in data set [1] came to 49.4 °C. The folding enthalpy in data set [2] is -20.3 kcal/mol.
Take GTATGCGAAAGCAATTAC ((((((....)))..))): in data set [1], the Tm is 28.2 °C. Besides, the folding enthalpy in data set [2] was -10.7 kcal/mol.
On to GTATGCGAAAGCAGCTAC ((((((....)))..))), for which the Tm in data set [1] was determined as 32.8 °C. The folding enthalpy in data set [2] is -13.4 kcal/mol.
On the same counts, the results for GTATGCGGAAACACATAC (((((.(....).))))) are 39.8 °C and -32.8 kcal/mol.
As to GTATGCGGAAACGCATGC (.(((((....))))).), the Tm in data set [1] is 55.5 °C. Besides, the folding enthalpy in data set [2] was -21.2 kcal/mol.
As for GTATGCGGAAACGTATGC (.((.((....)).)).), in data set [1], the Tm was 32.2 °C. In data set [2], the folding enthalpy is -18 kcal/mol.
With GTATGGACGAAAGTCTAC (((..(((....)))))), the Tm in data set [1] was 29.2 °C. In addition, in data set [2], the folding enthalpy was -10.9 kcal/mol.
GTATGGCGAAAGCCGTAC (((.(((....))).))): the Tm in data set [1] is 56.9 °C. In data set [2], the folding enthalpy was -25.9 kcal/mol.
Consider GTATGGGAAACCATAC ((((((....)))))), for which the Tm in data set [1] was determined as 50.8 °C. Further, the folding enthalpy in data set [2] was -36.9 kcal/mol.
As for GTATGGGGAAACCCATAC (((((((....))))))), the Tm in data set [1] was 59 °C. For the same sequence, the folding enthalpy in data set [2] is -33.5 kcal/mol.
On the same counts, the results for GTATGTCGAAAGACGTAC (((.(((....))).))) are 52.8 °C and -24.8 kcal/mol.
As for GTATGTCGAAAGACTTAC (((.(((....))).))), in data set [1], the Tm came to 45.5 °C. The folding enthalpy in data set [2] was -25.1 kcal/mol.
On to GTATGTGGAAACACGTAC (((.(((....))).))), for which the Tm in data set [1] was 47.1 °C. Also, the folding enthalpy in data set [2] was -29.3 kcal/mol.
GTATTACGAAAGTATAC (((.(((....)))))): the Tm in data set [1] was 32.5 °C. Further, the folding enthalpy in data set [2] was -18.1 kcal/mol.
As for GTATTAGGAAACCAATAC (((((.(....).))))), the Tm in data set [1] was determined as 25.9 °C. In data set [2], the folding enthalpy was -14.2 kcal/mol.
For GTATTCGAAAGAAGTAC ((((((....))).))), in that order: 24.9 °C and -8.84 kcal/mol.
Turning to GTATTCGCGAAAGCGTAC (((..(((....)))))), the Tm in data set [1] is 23.4 °C. Besides, the folding enthalpy in data set [2] was -8 kcal/mol.
As for GTATTGGAAACAATAC ((((((....)))))), the Tm in data set [1] turned out to be 46.5 °C. Further, the folding enthalpy in data set [2] was -26.9 kcal/mol.
GTATTGGGAAACCAATGC (.(((((....))))).): the Tm in data set [1] was found to be 44.3 °C. The folding enthalpy in data set [2] is -26.9 kcal/mol.
As for GTATTGGGAAACCAGTAC (((.(((....))).))), the Tm in data set [1] amounted to 40 °C. In addition, the folding enthalpy in data set [2] was -27.3 kcal/mol.
For the sequence GTATTTCGAAAGAACTAC (((.(((....))).))), in data set [1], the Tm was 31.7 °C. The folding enthalpy in data set [2] is -19.2 kcal/mol.
In the case of GTATTTCGAAAGAATTAC (((.(((....))).))), the Tm in data set [1] turned out to be 33.3 °C. Also, the folding enthalpy in data set [2] was -28.3 kcal/mol.
Turning to GTCAAAGGAAACCTTGAC (((((.(....).))))), the Tm in data set [1] stood at 38.2 °C. Also, the folding enthalpy in data set [2] is -26.9 kcal/mol.
With GTCAAAGGAAACTTTGAC (((((((....))))))), the Tm in data set [1] amounted to 55.8 °C. Further, the folding enthalpy in data set [2] is -44.9 kcal/mol.
On to GTCAACCCGAAAGGGGAC (((..(((....)))))), for which the Tm in data set [1] was found to be 41.8 °C. The folding enthalpy in data set [2] was -15 kcal/mol.
On the same counts, the results for GTCAACGGAAACGTTGGC (.(((((....))))).) are 54.9 °C and -32.5 kcal/mol.
GTCAAGCGAAAGCTCGAC (((.(((....))).))): in data set [1], the Tm was 49.7 °C. Moreover, in data set [2], the folding enthalpy is -30.3 kcal/mol.
As for GTCAAGGAAACTTGAC ((((((....)))))), the Tm in data set [1] turned out to be 53.5 °C. Further, the folding enthalpy in data set [2] was -29.6 kcal/mol.
